Laboratory results reported in ChEMBL document CHEMBL3271963, “Relationship between analgetic ED50 dose and time-course brain levels N-alkylnormeperidine homologues” (J Med Chem, 1976).

Legend:
Mus musculus [1] = assay: Analgetic potency in iv dosed Swiss-Webster mouse; assay type: functional
Brain = assay: Drug uptake in iv dosed Swiss-Webster mouse brain measured per gram of tissue; assay type: ADME, organism-based; conditions: in vivo
Method in brief: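 Mice received a single iv bolus of the ³H-labelled compound into the tail vein (0.033 ml/10 g). Whole brains were removed at 5, 10, 20, 30 and 45 min (n = 6 per point) and homogenised in 0.01 N HCl with unlabelled carriers and a [¹⁴C]-N-butylnormeperidine internal standard. Samples were basified to pH 12, extracted into benzene and run on TLC. Levels came from ³H/¹⁴C ratios against a standard curve, expressed per gram, with area under the concentration-time curve.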

Mus musculus [2] = assay: Analgetic potency in iv dosed Swiss-Webster mouse relative to meperidine; assay type: functional
Liver [3] = assay: Drug metabolism in iv dosed Swiss-Webster mouse liver measured per gram of tissue over 5 to 45 mins; assay type: ADME, organism-based; conditions: in vivo
Method in brief: (§1)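 Mice received a single iv bolus of the ³H-labelled N-alkylnormeperidine into the lateral tail vein (0.033 ml/10 g), with 6 animals per time point. Livers were taken at 5, 10, 20, 30 and 45 min, homogenised in 0.01 N HCl, and spiked with unlabelled parent, normeperidine and a [¹⁴C] internal standard. Samples were basified to pH 12, extracted into C₆H₆ and separated by TLC. Parent and normeperidine were quantified by ³H/¹⁴C ratio, corrected for 5.8% (v/w) residual blood, and integrated over 5–45 min.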

Liver [4] = assay: Drug metabolism in iv dosed Swiss-Webster mouse liver assessed as norme-peridine concentration measured per gram of tissue over 5 to 45 mins; assay type: ADME, organism-based; conditions: in vivo; method in brief: as §1

Compound | ED50 (Mus musculus [1]) | Drug uptake (Brain) | Ratio (Mus musculus [2]) | Drug metabolism (Liver [3]) | Drug metabolism (Liver [4])
CCCN1CCC(C(=O)OCC)(c2ccccc2)CC1.Cl | 45.9 µmol/kg | 828 nmol·min/g | 0.7 | 263.3 nmol·min | 917.7 nmol·min
CCCCCCN1CCC(C(=O)OCC)(c2ccccc2)CC1.Cl | 3.7 µmol/kg | 126 nmol·min/g | 8.8 | 153.3 nmol·min | 17.9 nmol·min
CCCCN1CCC(C(=O)OCC)(c2ccccc2)CC1.Cl | 19.1 µmol/kg | 274 nmol·min/g | 1.7 | 83.8 nmol·min | 121.7 nmol·min
CCOC(=O)C1(c2ccccc2)CCN(C)CC1.Cl [MEPERIDINE HYDROCHLORIDE] | 32.8 µmol/kg |  |  | 926.7 nmol·min | 1733.1 nmol·min
